# From PubChem BioAssay
# Autophagy mod – autophagy modulation, high-content screen; MEF GFP-LC3 puncta imaging; test concentration mostly 10 µM; calls only at 10 µM (by protocol); actives 0.98% (n = 190,000); AID 463193;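 active means percentage of spot-positive cells more than 3 SD above its plate mean, without a fluorescence outlier flag or 80% toxicity; inconclusive means no clear call, values can overlap the other calls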;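 further: spot-positive cell cutoff set from DMSO-treated cells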
# Ins promoter up – MIN6 insulin promoter up-regulation | MIN6 insulin promoter-GFP reporter, high-content imaging; active compounds read high | z-score at 5 µM | actives 0.3% (n = 190,000);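 active means z-score above 3 at 5 µM with at least 500 cells counted in the well; inconclusive means wells under 500 cells, flagged as cytotoxic or low count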
# Tb hexokinase – blocks Trypanosoma brucei hexokinase 1 activity | actives 0.11% (n = 220,000) | recombinant TbHK1, G6PDH-coupled NADH A340 | inhibition, % at 10 µM | AID 1430;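 active means inhibition of 50% or more in the single-dose primary screen; inactive means inhibition below 50%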
# MT stabilizer – stabilizes microtubules in HeLa cells; % tubulin-high responders, % at 10 µM; actives 0.83% (n = 200,000); HeLa tubulin immunostaining HCS, 24 h; share of cells brighter than vehicle mean+2SD;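 active means plate Z-score above 3 for both tubulin-high and condensed-nucleus cell shares, with cell loss under 80%, at 10 µM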;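 further: anti alpha tubulin signal scored within the nucleus-defined area of each cell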
# bCat nuc transl – modulators of beta-catenin nuclear translocation; HeLa beta-catenin nuclear translocation, immunofluorescence imaging; nuclear translocation activity, % at 5 µM; actives 0.3% (n = 190,000); AID 1665;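 active means nuclear translocation activity above 50% at 5 µM, with a well cell count of 50 or more; inconclusive means wells under 50 cells across six images, flagged as toxic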;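 further: per-cell ratio of nuclear to cytoplasmic median beta-catenin stain intensity; plate controls were DMSO negative control for no effect and GSK-3 inhibitor IX positive control for full effect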
#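 Test system: human HeLa cells, endogenous beta-catenin. Times: 24 h compound exposure, 37°C. Measured by: beta-catenin immunofluorescence imaging with DAPI.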
# * hit, by the source's call; i = inactive; ? = inconclusive; nt = no result given; + = active, no number. The list is not random: actives were taken first. Their share in the collection is about 1.9%.
SMILES,Autophagy mod,Ins promoter up,Tb hexokinase,MT stabilizer,bCat nuc transl
CCCN(CCC)CCCNC(=S)Nc1ccc2nc(N3CCN(C)CC3)cc(C)c2c1,+,-0.34,-4,3,-3
O=C1CC(c2cc(Br)ccc2F)c2cc3c(cc2N1)CCC3 (configuration not stated),i,-0.46,9,13,38
O=C(Nc1ccc(Br)cn1)c1ccc2nccnc2c1,i,nt,-14,12*,nt
CCCN1CCN(C(=O)c2nn(-c3ccc(OC)cc3)c(=O)c3c2c2ccccc2n3C)CC1,i,nt,-17,1,1
CCCn1c(SCC(=O)Nc2c(C)cccc2CC)nnc1C(C)C,i,-1.2,5,5,-3
COc1ccc(-n2c(C)c(C(C)=O)c(C(C)=O)c2C)cc1,i,-0.31,-4,1,-3
Cn1c(=O)c2c(nc(N3CCNCC3)n2Cc2cccc3ccccc23)n(C)c1=O,+,-0.55,-1,2,3
CN1CCN(CC(=O)n2c3c(c4ccccc42)CCCC3)CC1,+,-0.16,-4,2,-1
CN(C)C(=O)CN(c1ccc2c(c1)OCO2)S(C)(=O)=O,i,3.6*,2,3,0
Cc1cccc2[nH]c3c(N4CCC5(CC4)OCCO5)ncnc3c12,i,-1,-23,39*,57*
CCCc1[nH]nc2c1C1(C(=O)N(C(C)C)c3ccccc31)C(C#N)=C(N)O2 (configuration not stated),+,-0.39,7,6,-2
CCOC(=O)CNC(=O)CSc1nc2cccnc2n1C,+,-0.74,1,1,-8
CCCCCCc1cc2cc(-c3nnc(-c4ccccc4O)o3)c(=O)oc2cc1O,+,7.5*,19,4,-4
CCn1c2ccccc2c2cc(NC(=O)COC(=O)c3cc(Cl)c(N)cc3OC)ccc21,nt,-0.24,-25,nt,2
CCCC(=O)NC(c1ccc(OC)cc1)c1ccc2cccnc2c1O (configuration not stated),i,-4,-4,8.7*,0
CCOC(=O)c1c(NC(=O)CC2Nc3ccccc3NC2=O)sc(C)c1C (configuration not stated),+,-0.67,23,2,-2
COc1cccc(CN2CCNC(=O)C2CC(=O)NCc2cc(C(C)C)no2)c1 (configuration not stated),i,0.47,-9,2,-1
Cc1ccc(CNC(=O)Cn2cccc2C(=O)c2ccccc2C)cc1,i,0.6,-1,3,-1
CCC(=O)Nc1ccc(S(=O)(=O)Nc2ccc(Cl)nn2)cc1,i,0.33,33,1,0
Cc1nc(-c2ccccc2)sc1C(=O)/C=C/c1ccc(Cl)cc1,i,nt,-15,4,nt
COc1cc(C(=O)Nc2ccc(N(C)C)cc2)cc(OC)c1OC,i,-0.15,-10,26*,36
CCOc1ccc(-n2cc(-c3ccccc3)c3c(N4CCOCC4)ncnc32)cc1,+,-1.1,-5,4,1
COc1ccc(S(=O)(=O)Nc2cccc(-c3ccc4nncn4n3)c2)cc1F,i,-0.5,-4,30*,3
COc1cc(NC(=S)NC(=O)c2c(OC)cccc2OC)ccc1NC(=O)c1cccs1,i,0.12,-3,21*,1
Nc1nc(-c2ccccc2)cc(N2CCCCC2)n1,i,nt,-9,14*,56*
SMILES,Autophagy mod,Ins promoter up,Tb hexokinase,MT stabilizer,bCat nuc transl
Cc1ccc(C)c(N2CC(C(=O)O)CC2=O)c1 (configuration not stated),i,0.12,0,3,-1
Cc1ccc(N=C2CSC(=O)N2)cc1,i,nt,-6,1,0
CCS(=O)(=O)N1Cc2ccccc2CC1C(=O)OCC(=O)Nc1ccc(C)cc1 (configuration not stated),i,5*,8,3,-2
CC(=O)Nc1sc(N/N=C\c2ccc(O)cc2)nc1-c1cccs1,nt,0.07,-47,nt,1
COc1cc2c3nnc(-c4ccc(F)cc4)c-3cn(Cc3cccc(F)c3)c2cc1OC,+,0.53,6,3,-2
CCOc1ccc(CCNC(=O)COC(=O)c2nc3nc(C)cc(C)n3n2)cc1OCC,i,0.19,-13,3,0
COC(=O)c1cc(C(=O)N2CCN(c3ccccc3OC)CC2)cc([N+](=O)[O-])c1,i,1.3,8,27*,70*
CCSc1nc(C2CC2)cc(-c2cccs2)c1C#N,i,nt,-10,2,5
CCc1ccc2c(c1)C1(C(=O)N2)N2CCCC2C(C(=O)c2ccc3ccccc3c2)C12C(=O)Nc1ccccc12 (configuration not stated),i,-0.07,-5,72,-2
N=C1SCC(=O)N1c1ncc(Cc2cccc(Cl)c2)s1,i,nt,-5,3,1
CC(=O)Nc1ccc(S(=O)(=O)N2c3ccccc3C(C)=CC2(C)C)cc1,+,-0.85,1,8.6*,81*
CC(=O)C(=Cc1cn(-c2ccccc2)nc1-c1ccccc1)C(C)=O,i,3.2*,-7,4,0
Cc1cc(C)nc(N/N=C/c2cc3c(cc2[N+](=O)[O-])OCO3)n1,i,-1.1,-9,4,-2
CC(=O)Nc1nc(-c2ccc(Br)s2)cs1,i,5*,5,3,3
O=C1CC(c2cccc(Cl)c2)c2cc3c(cc2N1)CCC3 (configuration not stated),i,-1.1,0,32*,0
COc1cccc2sc(Nc3nnc(-c4ccc(F)cc4)o3)nc12,i,nt,-70,9,0
CCCOc1ccc(CNCCCOCC)cc1OC,i,-0.45,4,4,1
COc1cccc(/C(O)=C/c2nc3ccc(C(=O)NCCc4cccc(C)c4)cc3[nH]c2=O)c1,+,1.1,-8,6,-2
CCOc1ccccc1N1CC(O)=C(c2nc3ccccc3s2)C1=N,+,-3.9,-15,28*,10
O=C(NC1CCCCC1)c1nn2c(C(F)(F)F)cc(-c3ccco3)nc2c1Br,+,-0.57,-1,2,0
Cc1ccc(-n2c(C)cc(/C=c3/sc4nc5ccccc5n4c3=O)c2C)cc1,i,0.05,-4,1,-4
COC(=O)c1cc(C(=O)N2CCN(c3cccc(C)c3C)CC2)cc([N+](=O)[O-])c1,i,-0.75,-3,15*,91*
COc1ccc(OC)c(C(C)NC(=O)c2ccco2)c1 (configuration not stated),i,0.14,-2,26*,3
COC(=O)COc1ccc(NS(=O)(=O)c2cccc([N+](=O)[O-])c2)cc1,i,-1,-1,3,5
COc1ccc2c(c1)-c1c(ssc1=S)C(C)(C)N2C(=O)CSC1=NCCS1,i,-1.6,-5,2,0
Cc1noc(C)c1C(=O)OCC(=O)Nc1c(F)cccc1F,i,-0.7,-1,1,-3
COc1cc(NC(=S)NC2CC2)c(OC)cc1Cl,i,0.29,29,1,-2
COc1cccc(/C=N/NC(=O)c2oc3nc(-c4ccccc4)cc(-c4ccco4)c3c2N)c1,nt,nt,-28,nt,-1
